Article PMC3771329 (Journal of the American Chemical Society, 2013)

Assays:
furin = furin (Homo sapiens, UniProt P09958); assay: Fluorescence spectrometry of probes incubated with and without furin; format: biochemical; conditions: 2 μM probe, furin (100 pmol·U−1) buffer (100 mM HEPES, 1 mM CaCl2, pH 7.5) with 1 mM TCEP, 3 h, 37 °C; n=3
[1] = test system: MDA-MB-231 (furin-overexpressing) subcutaneous tumors; assay: Furin-like activity photoacoustic imaging in mice, MDA-MB-231 tumors; format: in vivo; conditions: 25 nmol by tail vein; imaged every 15 min up to 60 min; n=4
How it was run: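 Female nude (Nu/Nu) mice carried subcutaneous upper-thigh xenografts from 10 million MDA-MB-231 or LoVo cells, grown 3–4 weeks. Mice were under 2% isoflurane in oxygen with a tail-vein catheter. Tumors got an 11-min pre-scan at 740 nm. Test compound (25 nmol, diluted from DMSO stock into 150 μL sterile PBS) was given i.v. PA scans ran every 15 min for 1 h: 120 views, 100 pulses/view, 250 μm voxels, 3D back-projection reconstruction. Signal normalized to t=0; n=4/group, SD; two-sided paired t test.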

[2] = format: physicochemical; conditions: after incubation with furin, buffer pH 7.5 with TCEP, 37 °C, 3 h

Sequence of furin (P09958 108-595 limits assumed): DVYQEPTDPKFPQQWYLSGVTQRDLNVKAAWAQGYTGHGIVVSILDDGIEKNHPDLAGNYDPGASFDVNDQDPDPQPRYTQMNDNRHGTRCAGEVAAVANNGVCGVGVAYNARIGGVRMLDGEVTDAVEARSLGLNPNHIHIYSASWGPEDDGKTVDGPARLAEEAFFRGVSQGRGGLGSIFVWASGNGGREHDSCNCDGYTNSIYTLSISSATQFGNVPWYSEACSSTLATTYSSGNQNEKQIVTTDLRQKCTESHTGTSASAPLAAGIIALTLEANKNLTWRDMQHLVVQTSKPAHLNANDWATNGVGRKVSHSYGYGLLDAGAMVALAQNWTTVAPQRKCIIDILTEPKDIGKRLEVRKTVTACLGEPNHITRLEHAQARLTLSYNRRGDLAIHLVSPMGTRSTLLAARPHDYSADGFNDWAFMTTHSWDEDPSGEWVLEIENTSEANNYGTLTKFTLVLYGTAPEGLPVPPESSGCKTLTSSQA

Ac-RRRVC(SEt)K(Atto740)-CABT [ESOR-PA02]
drop in fluorescence, incubated with furin relative to no furin added (furin): no significant decrease | PA signal in MDA-MB-231 tumors after probe injection [1]: very low levels of PA signal

Ac-RVRRC(SEt)K(Atto740)-CABT [ESOR-PA01]
precipitation / water solubility of the oligomers formed with furin [2]: no precipitate was formed | drop in fluorescence, incubated with furin relative to no furin added (furin): 6 fold
